# Reference: ChEMBL document CHEMBL2202960, “Discovery of the investigational drug TAK-441, a pyrrolo[3,2-c]pyridine derivative, as a highly potent and orally active hedgehog signaling inhibitor: modification of the core skeleton for improved solubility” (Bioorg Med Chem, 2012)
# Columns and labels:
# [1] = biological target: Sonic hedgehog protein (Mus musculus, UniProt Q62226); experiment: Inhibition of recombinant mouse Shh-N expressed in mouse NIH3T3/Gli-luc cells assessed as inhibition of Gli1 expression after 48 hrs by luciferase reporter gene assay; assay type: cell-based
# Outline: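 NIH3T3/Gli-luc cells were kept in DMEM with 10% FBS and 500 µg/mL G418, then seeded overnight on collagen-coated plates at 7.5×10³ cells/well (37 °C, 5% CO2). Final well conditions were 5.8% FBS, 1 µg/mL Shh-N and 0.03–1000 nM compound (n = 4 wells), incubated 48 h. Controls used 0.1% DMSO ± Shh-N. Read-out was Bright-Glo luciferase, and IC50 is the mean of four measurements.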
# [2] = Solubility of the compound in lapanese pharmacopoeia second fluid at pH 6.8; assay type: physicochemical; settings: Japanese Pharmacopoeia second fluid
# Outline: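 Solubility was measured in Japanese Pharmacopoeia second fluid, pH 6.8. After incubation, precipitate was removed by filter-plate filtration and dissolved compound in the filtrate was quantified by HPLC.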
# [3] = Cmax in nu/nu BALB/c mouse at 100 mg/kg, po; assay type: ADME, organism-based; design: dose 100 mg/kg, route oral; settings: in vivo
# [4] = test system: Mus musculus; experiment: Gli1 mRNA expression level in human PAN-04 cells xenografted mouse tumor at 25 mg/kg, po after 24 hrs of first dose relative to control; settings: PAN-04, po
# [5] = AUC (0 to 24 hrs) in nu/nu BALB/c mouse at 100 mg/kg, po; assay type: ADME, organism-based; design: time < 24 hr, dose 100 mg/kg, route oral; settings: plasma
# [6] = AUC (0 to 24 hrs) in dog at 10 mg/kg, po; assay type: ADME, organism-based, Canis lupus familiaris; design: time < 24 hr, dose 10 mg/kg, route oral; settings: plasma
# Outline: (§1)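 Fed dogs were dosed at 1 mg/kg iv and 10 mg/kg po. Plasma was collected over 0–24 h, deproteinized with methanol containing an internal standard, centrifuged, and diluted with 0.01 mol/L ammonium formate/(MeCN/formic acid 100:0.2) (7:3) for compound quantitation. AUC_0–24h is reported as mean ± SD of four animals.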
# [7] = Clearance in dog at 1 mg/kg, iv and 10 mg/kg, po; assay type: ADME, organism-based, Canis lupus familiaris; settings: in vivo
# Outline: (§2)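 Single doses were given to rats and dogs: 1 mg/kg iv and 10 mg/kg po. Plasma was deproteinized with methanol containing internal standard, then diluted with 0.01 mol/L ammonium formate/(MeCN/formic acid) 7:3. Rat values are the mean ± SD of three non-fasted animals. Dog values come from four fed animals, with F calculated per animal from AUC0–24h.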
# [8] = AUC (0 to 24 hrs) in dog at 1 mg/kg, iv; assay type: ADME, organism-based, Canis lupus familiaris; design: time < 24 hr, dose 1 mg/kg, route intravenous; settings: plasma; outline: as §1
# [9] = Oral bioavailability in rat at 10 mg/kg; assay type: ADME, organism-based; settings: in vivo
# Outline: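 Rats (n = 3, listed as non-fasted) given 1 mg/kg iv and 10 mg/kg po. Plasma was deproteinized with methanol containing internal standard, centrifuged, and diluted in 0.01 mol/L ammonium formate/[MeCN/formic acid 100:0.2] (7:3). F was calculated from mean AUC_0–24h values after oral and intravenous dosing.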
# [10] = Volume of distribution at steady state in dog at 1 mg/kg, iv and 10 mg/kg, po; assay type: ADME, organism-based, Canis lupus familiaris; settings: in vivo, read-out: Vdss; outline: as §2
# [11] = Oral bioavailability in dog at 10 mg/kg; assay type: ADME, organism-based, Canis lupus familiaris; settings: in vivo
# Outline: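 Fed dogs (n = 4) given 1 mg/kg iv and 10 mg/kg po. Plasma was deproteinized with methanol containing internal standard, centrifuged, and diluted in 0.01 mol/L ammonium formate/[MeCN/formic acid 100:0.2] (7:3). F was calculated per animal from AUC_0–24h after oral versus intravenous dosing in the same dog.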
# [12] = test system: Mus musculus; experiment: Antitumor activity in Ptc1+/- p53-/- medulloblastoma allograft model of mouse assessed as tumor growth inhibition at 25 mg/kg, po qd for 14 days relative to control; assay type: functional
# Outline: (§3)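 Medulloblastoma tumours were serially passaged subcutaneously in nude mice (CAnN.Cg-Foxn1nu). Treatment started at 150–250 mm³ tumour volume: oral dosing as a 0.5% methylcellulose suspension for 14 days, once daily per the figure legend. Tumours were measured by caliper, with V = (a×b²)/2. T/C% = mean treated (Vend−Vstart) / control (Vend−Vstart) × 100, with n = 5 and a 1-tailed Shirley-Williams test against vehicle.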
# [13] = Volume of distribution at steady state in rat at 1 mg/kg, iv and 10 mg/kg, po; assay type: ADME, organism-based; settings: in vivo, read-out: Vdss; outline: as §2
# [14] = test system: Mus musculus; experiment: Antitumor activity in Ptc1+/- p53-/- medulloblastoma allograft model of mouse assessed as tumor growth inhibition at 1 mg/kg, po qd for 14 days relative to control; assay type: functional; outline: as §3
# [15] = AUC (0 to 24 hrs) in rat at 10 mg/kg, po; assay type: ADME, organism-based; design: time < 24 hr, dose 10 mg/kg, route oral; settings: plasma
# Outline: (§4)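 Rats were given 1 mg/kg iv or 10 mg/kg po and were non-fasted. Plasma was sampled over 0–24 h, deproteinized with methanol plus an internal standard, centrifuged, diluted in 0.01 mol/L ammonium formate/(MeCN/formic acid 100:0.2) (7:3), and centrifuged again. AUC_0–24h is reported as mean ± SD of three animals.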
# [16] = AUC (0 to 24 hrs) in rat at 1 mg/kg, iv; assay type: ADME, organism-based; design: time < 24 hr, dose 1 mg/kg, route intravenous; settings: plasma; outline: as §4
# [17] = Clearance in rat at 1 mg/kg, iv and 10 mg/kg, po; assay type: ADME, organism-based; settings: in vivo; outline: as §2
# Sonic hedgehog protein, sequence (Q62226 25-198 limits assumed): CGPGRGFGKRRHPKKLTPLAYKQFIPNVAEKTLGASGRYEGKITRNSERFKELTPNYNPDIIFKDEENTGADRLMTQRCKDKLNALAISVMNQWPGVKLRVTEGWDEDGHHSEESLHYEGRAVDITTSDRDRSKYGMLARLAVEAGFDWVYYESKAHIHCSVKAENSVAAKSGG
smiles,measurement,setting,value
CCc1cc2c(c(OC)c(C(=O)NC3CCN(C(=O)CO)CC3)n2C)c(=O)n1CC(=O)c1ccccc1,IC50,[1],5.7 nM
same,solubility,[2],63 µg/mL
CCc1c(C(=O)NC2CCN(C(=O)CO)CC2)n(C)c2cc(CC)n(CC(=O)c3ccccc3)c(=O)c12,IC50,[1],95 nM
CCc1cc2c(c(OCCF)c(C(=O)NC3CCN(C(=O)CO)CC3)n2C)c(=O)n1CC(=O)c1ccccc1,IC50,[1],4.9 nM
same,solubility,[2],69 µg/mL
COc1c(C(=O)NC2CCN(C(=O)CO)CC2)n(C)c2cc(C)n(CC(=O)c3ccccc3)c(=O)c12,IC50,[1],14 nM
same,solubility,[2],77 µg/mL
COc1c(C(=O)NC2CCN(C(=O)CO)CC2)n(C)c2c1c(=O)n(CC(=O)c1ccccc1)c1ccccc21,Cmax,[3],3630 ng/mL
same,"level, % of control at 25 mg/kg",[4],5%
same,AUC(0-t) at 24 h,[5],32300 ng·h/mL
same,solubility,[2],8.4 µg/mL
COc1c(C(=O)NC2CCN(C(=O)CO)CC2)n(C)c2c3c(n(CC(=O)c4ccccc4)c(=O)c12)CCCC3,IC50,[1],96 nM
same,solubility,[2],80 µg/mL
CCOc1c(C(=O)NC2CCN(C(=O)CO)CC2)n(C)c2cc(CC)n(CC(=O)c3ccccc3)c(=O)c12,IC50,[1],6.9 nM
same,solubility,[2],58 µg/mL
CCc1cc2c(c(OCC(F)(F)F)c(C(=O)NC3CCN(C(=O)CO)CC3)n2C)c(=O)n1CC(=O)c1ccccc1 [TAK-441],Cmax,[3],21500 ng/mL
same,AUC(0-t) at 24 h,[6],45400 ng·h/mL
same,clearance,[7],2.69 mL/min/kg
same,IC50,[1],4.4 nM
same,AUC(0-t) at 24 h,[8],5100 ng·h/mL
same,AUC(0-t) at 24 h,[5],206000 ng·h/mL
same,bioavailability,[9],31.7%
same,Vd,[10],2.18 L/kg
same,bioavailability,[11],90.3%
same,T/C,[12],3%
same,Vd,[13],0.682 L/kg
same,T/C,[14],46%
same,solubility,[2],81 µg/mL
same,AUC(0-t) at 24 h,[15],8030 ng·h/mL
same,AUC(0-t) at 24 h,[16],2530 ng·h/mL
same,clearance,[17],6.63 mL/min/kg
CCc1cc2c(c(OCC(F)F)c(C(=O)NC3CCN(C(=O)CO)CC3)n2C)c(=O)n1CC(=O)c1ccccc1,IC50,[1],4.4 nM
same,solubility,[2],84 µg/mL
